Measured values from different studies.
Protocols differ between the studies behind these lines.
Target: Serine/threonine-protein kinase 25 (STK25, Homo sapiens, UniProt O00506)

Compound	assay	setting	quantity	result
COc1cc(-c2cc(-c3ccc(N4CCNCC4)cc3)cnc2C)cc(OC)c1OC	enzyme activity, inhibitor	0.1 µM	inhibition	1%
C[C@H](c1cccc(C#N)c1)n1cc(Cl)cc(C(N)=O)c1=N	cell-free assay, competition with immobilised ligand	1 µM	remaining binding	100%
CCCCNc1ncc2c(-c3ccc(F)cc3)nn(C[C@H]3CC[C@H](N)CC3)c2n1	target engagement in cells, inhibitor, chemoproteomics	20 mM	inhibition	5.7%
CCOc1cc(-c2nncn2C)ccc1Nc1ncc2cc(C)nc(NCC(C)(C)C)c2n1	enzyme activity, inhibitor, FRET	1 µM	inhibition	< 15%
O=C(Nc1cnc(Oc2ccc(F)cc2)nc1)N1CCc2ncccc2[C@@H]1c1ccc(F)cc1	cell-free assay, competition with immobilised ligand	1 µM	remaining binding	82%
CN1CCC2(CC1)NC(=O)c1c(c3ccc(Cl)c(Cl)c3n1C)C2C#N (racemic)	thermal stability, DSF	10 µM	ΔTm	0.3 °C
CC(C)(C)c1nc(-c2cccc(NS(=O)(=O)c3c(F)cccc3F)c2F)c(-c2ccnc(N)n2)s1	enzyme activity, inhibitor, radiometric	1 µM	remaining activity	51%
O=C(Nc1cnn(-c2csc(C(=O)NC3COC3)c2)c1)Nc1ccccc1Cl	enzyme activity, inhibitor	5 µM	remaining activity	106%
CC1(C)NC(=O)c2[nH]c3c(Cl)c(Cl)ccc3c2C1C#N (centres unmarked)	thermal stability, DSF	10 µM	ΔTm	1.6 °C
CC(=O)c1c(NS(C)(=O)=O)c2cc(-c3ccc(Cl)cc3)c(-c3ccc(Cl)cc3Cl)nc2n(C)c1=O	cell-free assay, competition with immobilised ligand	1 µM	remaining binding	100%
Cc1ccc(Nc2nccc(N(C)c3ccc4c(C)n(C)nc4c3)n2)cc1S(N)(=O)=O	enzyme activity, inhibitor	0.5 µM	remaining activity	97.3%
COc1cc(-c2cn(C3CCc4ccccc4N(CC(F)(F)F)C3=O)nn2)ccc1-n1ccc(C)n1 (centres unmarked)	cell-free assay, competition with immobilised ligand	1 µM	remaining binding	100%
COc1cc2ncnc(Nc3ccc(Oc4ccccc4)cc3C)c2cc1OC	enzyme activity, inhibitor	1 µM	inhibition	-2%
Cn1cncc1C1=CN(c2ncnc3[nH]cnc23)CCS1	enzyme activity, inhibitor, radiometric	50 nM	inhibition	13.5%
Cc1cnc(NC2CCOCC2)nc1-n1cnc(C(=O)NC(CN)c2cc(F)cc(Cl)c2)c1 (centres unmarked)	enzyme activity, inhibitor, radiometric	1 µM	remaining activity	71%
Cc1sc(C(=O)NC2COC2)cc1-n1cc(NC(=O)Nc2c(F)cccc2Cl)cn1	enzyme activity, inhibitor	10 µM	remaining activity	70.5%
CCN(CC)CCNC(=O)c1c(C)[nH]c(/C=C2\C(=O)Nc3ccc(F)cc32)c1C	cell-free assay	0.5 µM	remaining signal	76.1%
COc1cc(Cl)c(C(=O)N[C@@H](CN[C@H]2CC[C@@H](N)CC2)Cc2ccc(C#N)cc2)cc1-c1ccc(CN[C@H](C)c2ccc(C)cc2)o1	enzyme activity, inhibitor	1 µM	remaining activity	104%
CS(=O)(=O)N1CCCC(NC(=O)[C@H](CCC2CCCCC2)NC(=O)c2ccc(CNC(=O)c3cnc4ccccn34)cc2)C1 (some centres unmarked)	cell-free assay, competition with immobilised ligand	0.1 µM	remaining binding	100%
Cn1c2c(c3ccc(Cl)c(Cl)c31)C(C#N)C1(CCOCC1)NC2=O (centres unmarked)	thermal stability, DSF	10 µM	ΔTm	0.4 °C
O=C1NC(=O)c2cc(Nc3ccc(F)cc3)c(Nc3ccc(F)cc3)cc21	cell-free assay	0.5 µM	remaining signal	101%
Cc1cc(C)c(-n2ccn3nc(-c4cccnc4)cc23)cc1NC(=O)c1cc(C#N)cc(S(F)(F)(F)(F)F)c1	cell-free assay, competition with immobilised ligand	0.1 µM	remaining binding	79.1%
C#Cc1cccc(Nc2ncnc3cc(OCCOC)c(OCCOC)cc23)c1	cell-free assay	0.5 µM	remaining signal	99.4%
CN(C)c1ncc(F)c(-c2cnn3ncccc23)n1	binding	1 µM	remaining binding	100%
Cc1noc([C@H]2C[C@@H](c3ccc(C(F)(F)F)cc3)CN(C(=O)N3CCS(=O)(=O)C3)C2)n1	cell-free assay, competition with immobilised ligand	1 µM	remaining binding	89%
Nc1ncnc2occ(-c3ccc(NC(=O)Nc4cc(C(F)(F)F)ccc4F)cc3)c12	cell-free assay, inhibitor	20 µM	remaining signal	77%
